Screening data deposited in PubChem by The Scripps Research Institute Molecular Screening Center.
A selection: hits, their analogues and other compounds. The true share with any hit is near 1.8%.
CHRM4 antagonist: CHRM4 antagonism in calcium assay | P08173 | CHO-hM4 cells, ACh EC80, Fluo-8 calcium fluorescence | inhibition, % at 3 µM | actives 0.73% (n = 360,000);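 active means inhibition above its plate's cutoff, the mean inhibition of sample wells plus 3 SD, cut at about 27% in these data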;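 further: 0% = acetylcholine EC80 with DMSO and 100% = DMSO without agonist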
CHRM5 antagonist: antagonists of human muscarinic M5 receptor (CHRM5); CHO-hM5 cells, Fluo-8 calcium fluorescence, ACh EC80; actives 0.59% (n = 360,000); inhibition, % at 3 µM; AID 624040; P08912;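 active means inhibition above a per-plate cutoff, the mean of that plate's test compounds plus 3 SD, cut at about 27% in these data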;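 further: 0% = acetylcholine EC80 with DMSO and 100% = DMSO without agonist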
Target sequence (P08912 whole entry, looked up): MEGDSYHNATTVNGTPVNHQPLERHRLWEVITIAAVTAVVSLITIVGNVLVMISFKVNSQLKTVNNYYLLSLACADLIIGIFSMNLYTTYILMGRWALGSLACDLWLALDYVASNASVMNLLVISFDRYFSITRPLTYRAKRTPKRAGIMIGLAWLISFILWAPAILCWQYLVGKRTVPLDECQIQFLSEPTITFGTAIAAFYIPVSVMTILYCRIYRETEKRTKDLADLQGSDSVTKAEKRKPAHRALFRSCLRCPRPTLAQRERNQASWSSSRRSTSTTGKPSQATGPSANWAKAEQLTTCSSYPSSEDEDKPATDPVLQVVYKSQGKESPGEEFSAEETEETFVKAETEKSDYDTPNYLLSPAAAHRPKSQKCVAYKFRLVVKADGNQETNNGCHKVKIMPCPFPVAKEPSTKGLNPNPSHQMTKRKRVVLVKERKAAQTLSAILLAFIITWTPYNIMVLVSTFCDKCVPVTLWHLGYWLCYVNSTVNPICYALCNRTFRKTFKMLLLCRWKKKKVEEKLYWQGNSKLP
CHRM5 agonist: agonists of human muscarinic M5 receptor (CHRM5) | CHO-K1 hM5 cells, Fluo-8 calcium fluorescence; 0% DMSO wells, 100% maximal acetylcholine response | activation, % at 3 µM | P08912 | actives 0.19% (n = 360,000);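 active means activation above the run's mean over test compounds plus 3 SD, cut at about 23% in these data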;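 further: signal is peak over basal fluorescence ratio across the kinetic read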
CHRM4 PAM: CHRM4 positive allosteric modulation | P08173 | CHO-K1 hM4/Gqi5, Fluo-8 calcium fluorescence, ACh EC20; 0% = ACh EC20, 100% = maximal ACh | activation, % at 3 µM | actives 0.4% (n = 360,000);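 active means activation above its plate's cutoff, the mean activation of sample wells plus 3 SD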
CHRM4 agonist: agonists of human muscarinic M4 receptor (CHRM4); CHO-K1 hM4/Gqi5, Fluo-8 calcium fluorescence; vehicle 0%, full acetylcholine response 100%; P08173; actives 0.14% (n = 360,000); activation, % at 3 µM;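 active means activation above the run mean over all test wells plus 3 SD, cut at about 32% in these data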;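 further: peak over basal fluorescence ratio per well then scaled between controls; 0% = DMSO wells and 100% = acetylcholine at EC100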
CHRM5 PAM: potentiates acetylcholine response at human M5 receptor | CHO-K1 hM5, Fluo-8 calcium, ACh EC20 PAM; 0% = ACh EC20, 100% = ACh EC100 | activation, % at 3 µM | actives 0.3% (n = 360,000);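 active means activation above the run cutoff, the mean activation of all test compounds plus 3 SD, cut at about 18% in these data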
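Test system: CHO-K1 hM5 cells / Doses: single-point, 3 µM nominal / Times: Post-acetylcholine fluorescence recording 140 s / Technique: Fluo-8 calcium fluorescence / Measure: Max/basal fluorescence ratio as % of EC20–EC100 ACh window / Benchmarks: low control EC20 acetylcholine (0%), high control EC100 acetylcholine (100%) / Replicates: one well per compound, no replicates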
* = called active by the depositor.

SMILES | CHRM4 antagonist | CHRM5 antagonist | CHRM5 agonist | CHRM4 PAM | CHRM4 agonist | CHRM5 PAM
CCCCOc1ccc(C(=O)O)cc1 | 8 | 3 | -2 | 8 | 1 | -5
Cc1ccc(Cl)cc1NC(=O)c1cc(S(=O)(=O)N2CCOCC2)cn1C | -16 | -3 | 0 | 10 | 2 | -6
CC(=O)N1c2ccc(S(=O)(=O)N3CCC(C(=O)N4CCC(C)CC4)CC3)cc2CC1C (centres undefined) | 0 | 3 | -2 | 0 | 2 | 0
O=C(NC1CC1)c1cccc2c1C(=O)c1ccc(N3CCC(Cc4ccccc4)CC3)cc1S2(=O)=O | 27* | 24 | 15 | -10 | 26 | -16
Cc1cc(OCCCN2CCC(C(O)(c3ccccc3)c3ccccc3)CC2)ccc1Br | 29* | 10 | -2 | -10 | 17 | -17
CCOc1ccc(C(=O)NCC(C)CN(C)C)cc1OCC (centres undefined) | -3 | 18 | -2 | 8 | 0 | 22*
CCN(CC)CCC(=O)N1c2ccccc2Sc2ccc(NC(=O)OC)cc21 | -1 | -8 | -26 | -5 | 1 | -20
Cc1ccc(NC(=O)NC2CCCCCCC2)cc1 | 2 | 8 | -1 | -2 | 6 | -6
CC(C)C(O)(C#CCN1CCCCCC1)c1ccccc1 (centres undefined) | 54* | 60* | -9 | -23 | 2 | -20
CCOC(=O)CN(C(=O)CSc1nnc(CNc2ccc(F)cc2)o1)c1ccccc1 | 1 | -10 | -2 | 5 | 3 | -3
COc1cc(/C=C2/SC(=Nc3ccc(O)cc3)NC2=O)cc(OC)c1O | 0 | 0 | 7 | -3 | 9 | 3
CCCCC(CCC(=O)Nc1cc([N+](=O)[O-])ccc1O)C(=O)O (centres undefined) | -8 | -3 | -3 | 3 | 1 | 0
CCOC(=O)c1cnc2ccc(Br)cc2c1NCCCN1CCOCC1 | 14 | 9 | -2 | 40* | 13 | 3
CCC(C(=O)NC1CCCC1)N(C(=O)Cn1nnc(-c2ccc(C)o2)n1)c1cccc(OC)c1 (centres undefined) | -2 | 11 | -2 | -1 | 0 | 0
O=C(c1ccncc1)N1N=C(c2ccc(Br)cc2)CC1c1ccccc1O (centres undefined) | 6 | 32* | -3 | -13 | 11 | -9
O=c1cc2c(nn1Cc1cccc(Cl)c1)-c1ccccc1CC2 | 3 | -2 | -9 | -2 | -1 | 2
CC(=O)NNC(=S)NC(=O)C(c1ccccc1)c1ccccc1 | 4 | -4 | 6 | 5 | 16 | 9
Cc1ccc(S(=O)(=O)NCC(=O)OCC(=O)N(C)C2CCCCC2)cc1 | 5 | 14 | 0 | 1 | 1 | -4
Cc1ccc(NC(=O)c2cccnc2)c([N+](=O)[O-])c1 | -4 | 6 | -1 | 0 | 0 | -3
C=C(C)C1CC=C(C)/C(=N/NC(=O)COc2ccc(Cl)cc2)C1 (centres undefined) | -11 | 2 | -5 | 20* | 1 | 5
CCOc1ccc(-c2nnc(-c3ccncc3)o2)cc1 | -15 | -14 | -7 | 25* | 4 | 42*
O=C(O)c1ccccc1/C=N/NC(=S)NCc1ccccc1 | 5 | 32* | 3 | -3 | 3 | 34*
Cn1c(SCC(N)=O)nnc1C1CCN(S(=O)(=O)c2ccccc2C(F)(F)F)CC1 | -6 | 2 | -4 | 5 | 1 | 7
O=C(COC(=O)CCC1CCCC1)Nc1ccccc1OC(F)F | 3 | 6 | -2 | 22* | 4 | 4
CC(=O)c1cccc(NC(=O)/C(=C/c2ccncc2)NC(=O)c2ccccc2)c1 | -1 | 6 | 1 | 2 | 1 | 1
SMILES | CHRM4 antagonist | CHRM5 antagonist | CHRM5 agonist | CHRM4 PAM | CHRM4 agonist | CHRM5 PAM
CCN(Cc1cc2ccccc2[nH]c1=O)C(=O)C1CCCCC1 | 3 | 4 | 2 | 0 | 3 | -1
CC(C)c1cc(-c2cc(C(=O)NCc3ccccc3)on2)nc(NCC2CC2)n1 | 41* | 28* | 36* | -7 | 43* | 8
CN1CCC(=C(c2ccccc2)c2ccc(Br)cc2)CC1 | 12 | 30* | -15 | -47 | 12 | -34
Cc1cc(C)n(-c2nnc(C)n2/N=C/c2ccccc2OCc2ccccc2Cl)n1 | 2 | 8 | -2 | 4 | -1 | 0
COC(=O)CCc1c(COC(C)=O)[nH]c(C(=O)OCc2ccccc2)c1C | -4 | 8 | 1 | -2 | 1 | -3
CCOC(=O)C1CCN(c2ncnc3c(C)csc23)CC1 | 35* | 20 | 6 | -46 | 22 | -32
Cc1nc(C)c(C(=O)N2CCCC(C(=O)c3ccc4ccccc4c3)C2)s1 (centres undefined) | -5 | 11 | 1 | -7 | 9 | -4
COCCC(=O)N1CCCC(CNS(=O)(=O)c2ccc(OC)cc2)C1 (centres undefined) | -5 | 6 | 5 | 2 | 1 | 2
CCN(CC)C1=CC2=CC(=C(C#N)C#N)CCC2CC1 (centres undefined) | 42* | 61* | 384* | -21 | 210* | -23
CCOC(=O)c1c(C)[nH]c(C)c1C(=O)CSc1nc2ccccc2[nH]1 | 10 | 2 | 2 | -14 | 9 | -6
O=C(NCc1ccccc1)c1ccc(NC2=NC3CS(=O)(=O)CC3S2)cc1 (centres undefined) | 2 | 2 | -1 | 0 | 1 | 0
N#CC(C#N)=C1C=CC=CN1/C(=C\c1ccco1)C(=O)c1ccccc1 | 30* | 10 | -5 | -12 | 2 | -3
COc1ccc(S(=O)(=O)N(CC(=O)O)c2ccccc2)cc1 | -12 | -1 | 2 | 22* | 2 | 4
CN(C)CCCNC(=O)N1c2ccccc2Sc2ccccc21 | 97* | 100* | -24 | -16 | 1 | -34
COc1ccc(CNC(=O)Nc2nc(C(N)Cc3ccc(Cl)cc3)cs2)cc1 (centres undefined) | 33* | 15 | 5 | -4 | 28 | -1
Cc1ccc(C2=N/C(=C/N3CCOCC3)C(=O)O2)cc1 | -5 | -4 | 0 | 3 | 0 | 38*
CCN1C(=O)[C@H]2[C@@H](c3ccc(C)cc3)N[C@]3(CCCN(Cc4ccccc4)C3=O)[C@H]2C1=O | -14 | 2 | 0 | 7 | 1 | 0
CC(OC(=O)CNC(=O)c1cccs1)C(=O)Nc1ccc(S(N)(=O)=O)cc1 (centres undefined) | 3 | 7 | 0 | 2 | 1 | 2
COc1cccc(N=C2NC(=O)/C(=C/c3cc([N+](=O)[O-])ccc3O)S2)c1 | 6 | 2 | 1 | -10 | 1 | 1
COc1cc(NC(=O)c2cc3nc(C)cc(C)n3n2)c(OC)cc1Cl | 2 | -10 | -4 | 28* | 1 | 7
